From ChEMBL document CHEMBL4049448, “Development of a Potent Wound Healing Agent Based on the Liver Fluke Granulin Structural Fold” (J Med Chem, 2017)
Active and inactive are the calls of the source. No cut-off for these calls is given here. Positions of bridges follow the written chain, without caps; N, C: chain ends. Residues, ends and D or L forms follow the SMILES beside them.

What was measured:
[1] = system: H69 cholangiocyte cell line (Homo sapiens); assay: Induction of human H69 cell growth at 400 nM after 5 to 6 days by real time cell proliferation assay relative to control
Mus musculus = assay: Wound healing activity in BALB/c mouse assessed as biopsy punch-induced wound closure at 56 pmol administered topically daily as 1.5% methyl cellulose gel for 4 days measured on day 4 post last dose relative to control; format: functional
Outline: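 Female BALB/c mice, 11−12 weeks, 19−23 g, groups of 4−5. Under ip xylazine 16 mg/kg and ketamine 80 mg/kg, a 5 mm biopsy punch made a skin-deep scalp wound (~0.2 cm2). Betadine was applied first. Then 56 pmol in 50 μL 1.5% methylcellulose gel was applied daily, days 0−4. Healing at day 4 expressed relative to PBS vehicle.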

NCI-H69 [2] = assay: Induction of human H69 cell growth at 2 uM after 5 to 6 days by real time cell proliferation assay relative to control; format: functional
Outline: (§1)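 H69 SV40-transformed human cholangiocytes, seeded 1500 cells/well in complete media and grown overnight, then washed with PBS and held ≥6 h in low-nutrient medium (0.5% FCS, 1/20 growth factors). Single treatment added at 10× stock. Impedance cell index read hourly for 5−6 days and normalized to pre-treatment. Proliferation ratio taken at day 4 versus control (tropomyosin-derived 20-residue peptide for peptides; thioredoxin for recombinant protein). Two-Way ANOVA with Dunnett's correction.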

NCI-H69 [3] = assay: Cytotoxicity against human H69 cells up to 2 uM after 5 to 6 days by real time cell proliferation assay; format: cell-based
NCI-H69 [4] = assay: Induction of human H69 cell growth at 400 nM after 5 to 6 days by real time cell proliferation assay relative to control; format: functional
Outline: as §1

NCI-H69 [5] = assay: Induction of human H69 cell growth up to 2 uM after 5 to 6 days by real time cell proliferation assay; format: functional, cell-based
Outline: as §1

NCI-H69 [6] = assay: Induction of human H69 cell growth at 32 nM after 5 to 6 days by real time cell proliferation assay relative to control; format: functional
Outline: as §1

Row | Structure (SMILES) | Activity [1] | Activity (Mus musculus) | Activity (NCI-H69 [2]) | Activity (NCI-H69 [3]) | Activity (NCI-H69 [4]) | Activity (NCI-H69 [5]) | Activity (NCI-H69 [6])
1 | CC(C)C[C@@H]1NC(=O)CNC(=O)[C@H](CCCNC(=N)N)NC(=O)[C@H](C)NC(=O)[C@@H]2CSSC[C@H](N)C(=O)N3CCC[C@H]3C(=O)N[C@@H](CC(=O)O)C(=O)N3CCC[C@H]3C(=O)N[C@@H](C(C)C)C(=O)N[C@@H](Cc3ccc(O)cc3)C(=O)N[C@@H]([C@@H](C)O)C(=O)N[C@@H](CSSC[C@@H](C(=O)O)NC(=O)CNC(=O)[C@H](Cc3ccc(O)cc3)NC(=O)CNC(=O)[C@H](Cc3cnc[nH]3)NC1=O)C(=O)N[C@@H](CCCNC(=N)N)C(=O)N1CCC[C@H]1C(=O)NCC(=O)N[C@@H](CCC(N)=O)C(=O)N[C@@H]([C@@H](C)O)C(=O)N2 (H-CPDPVYTCRPGQTCARGLHGYGC-OH; disulfide 1-14, 8-23) | inactive | 37 - 41% | 14 - 25% | Non-Toxic | – | – | –
2 | CC[C@H](C)[C@H](NC(=O)[C@@H]1CCCN1C(=O)[C@H](CCC(N)=O)NC(=O)[C@H](CC(C)C)NC(=O)[C@@H](NC(=O)[C@H](CC(=O)O)NC(=O)[C@@H](N)CCSC)[C@@H](C)O)C(=O)N[C@@H](CCCNC(=N)N)C(=O)N[C@@H](CO)C(=O)N1CCC[C@H]1C(=O)N[C@@H](CO)C(=O)N[C@H]1CSSC[C@@H]2NC(=O)[C@H]([C@@H](C)O)NC(=O)[C@H](CCC(N)=O)NC(=O)CNC(=O)[C@@H]3CCCN3C(=O)[C@H](CCCNC(=N)N)NC(=O)[C@H](CSSC[C@@H](C(=O)N[C@@H](C)C(=O)O)NC(=O)CNC(=O)[C@H](Cc3ccc(O)cc3)NC(=O)CNC(=O)[C@H](Cc3cnc[nH]3)NC(=O)[C@H](CC(C)C)NC(=O)CNC(=O)[C@H](CCCNC(=N)N)NC(=O)[C@H](C)NC2=O)NC(=O)[C@H]([C@@H](C)O)NC(=O)[C@H](Cc2ccc(O)cc2)NC(=O)[C@H](C(C)C)NC(=O)[C@@H]2CCCN2C(=O)[C@H](CC(=O)O)NC(=O)[C@@H]2CCCN2C1=O (H-MDTLQPIRSPSCPDPVYTCRPGQTCARGLHGYGCA-OH; disulfide 12-25, 19-34) | – | 37 - 41% | 14 - 25% | Non-Toxic | 9% | – | –
3 | CSCC[C@H](NC(=O)[C@@H]1CCCN1C(=O)[C@H](C)NC(=O)[C@@H]1CSSC[C@@H]2NC(=O)[C@H]([C@@H](C)O)NC(=O)[C@H](Cc3ccc(O)cc3)NC(=O)[C@H](C(C)C)NC(=O)[C@@H]3CCCN3C(=O)[C@H](CC(=O)O)NC(=O)[C@@H]3CCCN3C(=O)[C@@H](NC(=O)[C@H](CO)NC(=O)[C@@H]3CCCN3C(=O)[C@H](CO)NC(=O)[C@@H](N)CCCNC(=N)N)CSSC[C@H](NC(=O)[C@H]([C@@H](C)O)NC(=O)[C@H](CCC(N)=O)NC(=O)CNC(=O)[C@@H]3CCCN3C(=O)[C@H](CCCNC(=N)N)NC2=O)C(=O)N[C@@H](C)C(=O)N[C@@H](CCCNC(=N)N)C(=O)NCC(=O)N[C@@H](CC(C)C)C(=O)N[C@@H](Cc2cnc[nH]2)C(=O)NCC(=O)N[C@@H](Cc2ccc(O)cc2)C(=O)NCC(=O)N1)C(=O)N[C@@H](CC(=O)O)C(=O)O (H-RSPSCPDPVYTCRPGQTCARGLHGYGCAPMD-OH; disulfide 5-18, 12-27) | inactive | 26 - 41% | – | – | – | – | –
4 | CC[C@H](C)[C@H](NC(=O)[C@@H](N)C(C)C)C(=O)N[C@@H](Cc1cnc[nH]1)C(=O)N[C@H]1CSSC[C@@H]2NC(=O)[C@H]([C@@H](C)O)NC(=O)[C@H]([C@@H](C)O)NC(=O)CNC(=O)[C@H](CC(=O)O)NC(=O)[C@@H]3CCCN3C(=O)[C@H](CSSC[C@@H](C(=O)N[C@@H](C)C(=O)N3CCC[C@H]3C(=O)N[C@@H](Cc3ccccc3)C(=O)N[C@@H](CO)C(=O)O)NC(=O)[C@H](Cc3ccc(O)cc3)NC(=O)[C@H](Cc3c[nH]c4ccccc34)NC(=O)[C@H](C(C)C)NC(=O)CNC(=O)[C@H](Cc3ccc(O)cc3)NC(=O)[C@@H]3CCCN3C(=O)[C@H](CO)NC(=O)[C@H](CC(C)C)NC(=O)[C@H](C)NC2=O)NC(=O)[C@H]([C@@H](C)CC)NC(=O)[C@H]([C@@H](C)O)NC(=O)[C@H](C)NC(=O)[C@H](C)NC(=O)[C@H](CC(=O)O)NC1=O (H-VIHCDAATICPDGTTCALSPYGVWYCAPFS-OH; disulfide 4-16, 10-26) | – | – | – | – | – | inactive | 9%
